MPTP block = permeability transition pore inhibition; isolated mouse mitochondria, Ca2+ swelling absorbance, 30 min; inhibition, % at 10 µM; hit rate 1.4% among 360,000;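 active = inhibition of 50% or more, scaled per plate between neutral and stimulator controls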
GPR7 antag = human neuropeptides B/W receptor 1 antagonism | P48145 | GPR7-expressing cells, fluorescence antagonist assay | inhibition, % at 4.4 µM | hit rate 1.1% among 290,000 | AID 1861; in the data active = inhibition above about 16%, passing the limit was not always enough;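 note: cells stimulated with the agonist NPW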
CHO parental Ca = signal in parental CHO cells, OX1R antagonist counter-screen; parental CHO-K1, ATP-induced calcium, Fluo-8 fluorescence; inhibition, % at 5.6 µM; hit rate 0.63% among 330,000; AID 463079;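 active = inhibition above that plate's mean sample inhibition plus 3 SD, cut at about 26% in these data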
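Material – parental CHO cells · Reagent – ATP stimulus · Compound – single nominal dose of 5.6 µM per compound · Detection – Fluo-8 fluorescence · Read-out basis – percent inhibition of calcium signal · Controls – ATP-challenged DMSO wells low, unchallenged DMSO wells high · Repeats – no replicates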
OX1R antag-1 = human HCRTR1 antagonism; hit rate 0.43% among 330,000; inhibition, % at 5 µM; O43613; CHO/OX1R cells, Fluo-8 calcium fluorescence, orexin A;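 active = inhibition above its plate's threshold, mean inhibition of all tested compounds on the plate plus 3 SD, cut at about 37% in these data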
Target sequence (O43613 whole entry, looked up): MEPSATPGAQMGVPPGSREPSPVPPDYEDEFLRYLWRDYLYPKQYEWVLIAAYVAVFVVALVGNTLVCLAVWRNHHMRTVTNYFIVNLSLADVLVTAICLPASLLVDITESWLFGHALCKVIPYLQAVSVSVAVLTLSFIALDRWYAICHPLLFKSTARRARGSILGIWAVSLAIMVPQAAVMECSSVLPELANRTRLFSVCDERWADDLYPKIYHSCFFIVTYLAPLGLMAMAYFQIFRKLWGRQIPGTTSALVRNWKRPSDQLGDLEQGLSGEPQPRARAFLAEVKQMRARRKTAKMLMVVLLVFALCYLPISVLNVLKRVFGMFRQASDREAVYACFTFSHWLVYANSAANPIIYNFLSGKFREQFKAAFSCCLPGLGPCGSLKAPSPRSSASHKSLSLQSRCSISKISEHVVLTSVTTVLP
OX1R antag-2 = antagonists of human orexin 1 receptor (OX1R) | OX1R-expressing cells, FRET antagonist read-out | inhibition, % at 6.6 µM | hit rate 1.8% among 330,000; in the data active = inhibition mostly above about 38%, no sharp cut-off; inactive = mostly below about 40%
MPTP counter = Rhodamine 123 counter-screen of mitochondrial pore hits | inhibition, % at 10 µM | shares compounds with MPTP block | hit rate 78% among 5,000 | isolated mitochondria, membrane potential, Rhodamine 123 fluorescence | AID 624504; in the data active = inhibition above about 22%
MPTP abs DR = dose response confirmation of mitochondrial permeability transition pore inhibitors; shares compounds with MPTP block; isolated mitochondria swelling, absorbance; IC50, µM; hit rate 58% among 780; in the data active = IC50 below about 20 µM
MPTP counter DR = MPTP inhibitor counter-screen activity, dose response; shares compounds with MPTP block; isolated mitochondria counterscreen, fluorescence read-out; IC50, µM; hit rate 49% among 780; in the data active = IC50 below about 80 µM
Numbers stand for hits; . = inactive; / = no result given; ! = not confirmed by another sample. An excerpt weighted towards active compounds, which were near 3.8% of everything screened.

SMILES	MPTP block	GPR7 antag	CHO parental Ca	OX1R antag-1	OX1R antag-2	MPTP counter	others
Cc1ccc(C2C3=C(CC(C)(C)CC3=O)N=C3c4ccccc4C(=O)C32)cc1 (configuration not stated)	86	.	.	.	.	63
Cc1sc2nc3n(c(=O)c2c1C)CCCCC3	.	.	.	.	.	/
CN1CCCC(CC2c3ccccc3Sc3ccccc32)C1 (configuration not stated)	99.9	/	.	.	.	.	MPTP abs DR=9.44;MPTP counter DR=.
O=C(C1CCCN(CCCc2ccccc2)C1)N1CCCCC1 (configuration not stated)	.	.	.	.	.	/
CN1CCN(c2ncnc3c2ncn3[C@H]2CN(Cc3ccccc3)C[C@@H](CO)O2)CC1	.	/	/	/	/	/
CCOc1ccc(-n2c(SCC(=O)N3CCC(C(=O)O)CC3)nc3ccccc3c2=O)cc1	.	.	.	.	.	/
NC(Cc1ccc(F)cc1)c1csc(NC(=O)NC(c2ccccc2)c2ccccc2)n1 (configuration not stated)	.	/	/	/	/	/
CCOC(=O)C1(Cc2cccc(F)c2)CCN(CC(O)CO)CC1 (configuration not stated)	.	.	.	.	.	/
CC1=C/C(=N\OS(=O)(=O)c2ccccc2)C(C)=CC1=O	98	73	82	93	102	100
CCOC(=O)C1=C(C)N=C2c3ccccc3C(=O)C2C1c1ccc(Cl)cc1 (configuration not stated)	66	.	.	.	.	45
COc1ccc(-c2csc(NC3CCCCC3)n2)c(OC)c1	.	.	.	.	.	/
Cc1nc([N+](=O)[O-])cn1CC(=O)c1ccccc1	.	.	.	.	.	/
CC(Cl)=CCn1c(NCCc2ccccc2)nc2c1c(=O)n(C)c(=O)n2C	71	/	/	/	/	76
Cc1ccc(S(=O)(=O)N2CCN(C(=O)COC(=O)COc3ccccc3C(C)C)CC2)c(C)c1	.	/	/	/	/	/
COC(=O)c1cn[nH]c1NC(=S)Nc1ccc(C)cc1Cl	96	.	.	.	.	75
COc1[nH]c(/N=C/c2ccccc2)c(C#N)c1C#N	87	.	.	.	.	33
CCC(C)Sc1ccc(-c2nc3cc(C)ccn3c2NC2CCCCC2)cc1 (configuration not stated)	56.0!	/	.	.	.	100.6
C[C@H](CO)N1C[C@H](C)[C@@H](CN(C)Cc2ccccc2)Oc2c(NC(=O)Cc3ccccc3)cccc2C1=O	.	/	.	.	.	/
S=C(NCC1COc2ccccc2O1)Nc1ccccc1 (configuration not stated)	.	.	.	.	.	/
Fc1cc(Cl)cc2ccc(-c3ccccc3)nc12	.	/	/	/	/	/
CCCC[C@@H]1CNCCN1CCc1cccc2ccccc12	65	/	.	.	.	.	MPTP abs DR=12;MPTP counter DR=.
COc1ccc(NC(=O)N(C)C[C@@H]2Oc3cc(C#CCN(C)C)ccc3S(=O)(=O)N([C@H](C)CO)C[C@H]2C)cc1	.	/	/	/	/	/
Cc1cccc(OCCC(=O)Nc2ccc(F)c(Cl)c2)c1	78	.	.	.	.	79
Cc1cc(F)ccc1S(=O)(=O)Nc1ccccc1C(=O)Nc1ccccc1N1CCOCC1	78.3	.	.	.	.	89.3
Cc1nn(-c2ccccc2)c(N2CCCC2)c1/C=N/O	50	.	.	.	.	.	MPTP abs DR=.;MPTP counter DR=.
SMILES	MPTP block	GPR7 antag	CHO parental Ca	OX1R antag-1	OX1R antag-2	MPTP counter	others
CC(C)C(CCNC1CCN(C)CC1)c1ccc(Cl)cc1 (configuration not stated)	.	.	.	.	.	/
c1cc(-c2cccs2)nc(-c2cccs2)c1	.	.	.	.	.	/
Cc1ccc(Oc2ccc(NC(=O)Cn3ccsc3=N)cc2)cc1	89	.	.	.	.	.	MPTP abs DR=6.3;MPTP counter DR=.
COc1ccc(CCNC(=O)C2CCN(Cc3nc(-c4ccccc4C)oc3C)CC2)cc1OC	81.8	.	.	.	.	.	MPTP abs DR=9.72;MPTP counter DR=22.6
CCOCCCNc1nc2c(C)cccn2c(=O)c1/C=C1\SC(=S)N(CC(C)C)C1=O	.	.	.	.	.	/
CCN(CC)c1ccc(/C=N/NC(=O)OC)c(O)c1	.	.	.	.	.	/
O=C(c1ccc(N2CCCCC2)c([N+](=O)[O-])c1)N1CCN(S(=O)(=O)c2ccccc2)CC1	.	/	.	.	.	/
Cc1cc(NC(=O)COC(=O)C2CSC3(C)CCC(=O)N23)ccc1Br (configuration not stated)	.	/	.	.	.	/
O=C(CSc1nnc(Cn2nnc3ccccc32)o1)N(Cc1ccc(Cl)cc1)c1ccccc1	95.5	.	66.3	52.6	75.5	103.3
COc1ccc(N(CC(=O)NCCSc2ccccn2)S(=O)(=O)c2ccccc2)cc1Cl	.	.	.	.	.	/
